Consider twelve compounds from ChEMBL document CHEMBL3297684, “Discovery of biarylaminoquinazolines as novel tubulin polymerization inhibitors” (J Med Chem, 2014).

The target of experiment [1] is Epidermal growth factor receptor (Homo sapiens, UniProt P00533). Nature of the experiment: Inhibition of EGFR (unknown origin) assessed as incorporation of [32P] gamma-ATP in to myelin basic protein after 30 mins by autoradiographic analysis.
Experiment [2] addresses Fibroblast growth factor receptor 1 (Homo sapiens, UniProt P11362). Briefly: Inhibition of FGFR1 (unknown origin) assessed as incorporation of [32P] gamma-ATP in to myelin basic protein after 30 mins by autoradiographic analysis.
Experiment [3] concerns the target Tyrosine-protein kinase ABL1 (Homo sapiens, UniProt P00519). Nature of the experiment: Inhibition of Abl1 (unknown origin) assessed as incorporation of [32P] gamma-ATP in to myelin basic protein after 30 mins by autoradiographic analysis.
Experiment [4] addresses Proto-oncogene tyrosine-protein kinase Src (Homo sapiens, UniProt P12931). Nature of the experiment: Inhibition of Src (unknown origin) assessed as incorporation of [32P] gamma-ATP in to myelin basic protein after 30 mins by autoradiographic analysis.
The target of the next experiment is Tubulin (Bos taurus, UniProt Q6B856+Q862L2+Q862F3). Nature of the experiment: Inhibition of bovine brain tubulin polymerization after 20 mins by turbidimetry analysis. Summed up:
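Electrophoretically homogeneous bovine brain tubulin at 10 μM (1.0 mg/mL) in 0.8 M monosodium glutamate, pH 6.6, with compound in 4% (v/v) DMSO. Preincubated 15 min at 30 °C without GTP, then chilled; 0.4 mM GTP added at 0 °C. Temperature raised to 30 °C and turbidity followed at 350 nm.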

Experiment [5] can be described thus: Cytotoxicity against human OVCAR8 cells assessed as inhibition of cell proliferation by SRB assay. In kind it is functional, cell-based. The settings on record: OVCAR-8. The method in brief: (§1)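 Cell protein measured with sulforhodamine B. NCI/ADR-RES is isogenic with OVCAR-8 but overexpresses P-gp. Values are mean SD of at least three independent experiments.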
A general note: In SRB staining, fixed cells bind dye roughly in proportion to their protein.

The nature of experiment [6]: Cell cycle arrest in human OVCAR8 cells assessed as increase in number of cells at G2/M phase at 1 uM after 30 mins by flow cytometry. In kind it is functional, cell-based. Particulars: OVCAR-8, in the assay text read “after 24 hrs” for “after 30 mins”. Summed up: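 OVCAR-8 cells grown in DMEM with 10% heat-inactivated FBS plus penicillin/streptomycin, 37 °C, 5% CO2. Exposed 24 h to 1 μM compound or drug-free medium. Fixed in 70% cold ethanol, RNase-treated (100 μg/mL, 30 min, 37 °C), stained with propidium iodide (100 μg/mL, 30 min, room temperature). 10 000 events per sample read by flow cytometry for G2/M fraction.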

Experiment [7] can be described thus: Cytotoxicity against human NCI-ADR-RES cells assessed as inhibition of cell proliferation by SRB assay. In kind it is functional, cell-based. Summed up:
as §1

For a further experiment, the system named is A-431. Briefly: Cytotoxicity against human A431 cells assessed as reduction in cell viability after 68 hrs by MTT assay. Particulars: A-431, 68 h. In kind it is functional, cell-based.

The source made the active and inactive calls. No cut-off for these calls is given here.

Chain of Proto-oncogene tyrosine-protein kinase Src (P12931 2-536 limits assumed): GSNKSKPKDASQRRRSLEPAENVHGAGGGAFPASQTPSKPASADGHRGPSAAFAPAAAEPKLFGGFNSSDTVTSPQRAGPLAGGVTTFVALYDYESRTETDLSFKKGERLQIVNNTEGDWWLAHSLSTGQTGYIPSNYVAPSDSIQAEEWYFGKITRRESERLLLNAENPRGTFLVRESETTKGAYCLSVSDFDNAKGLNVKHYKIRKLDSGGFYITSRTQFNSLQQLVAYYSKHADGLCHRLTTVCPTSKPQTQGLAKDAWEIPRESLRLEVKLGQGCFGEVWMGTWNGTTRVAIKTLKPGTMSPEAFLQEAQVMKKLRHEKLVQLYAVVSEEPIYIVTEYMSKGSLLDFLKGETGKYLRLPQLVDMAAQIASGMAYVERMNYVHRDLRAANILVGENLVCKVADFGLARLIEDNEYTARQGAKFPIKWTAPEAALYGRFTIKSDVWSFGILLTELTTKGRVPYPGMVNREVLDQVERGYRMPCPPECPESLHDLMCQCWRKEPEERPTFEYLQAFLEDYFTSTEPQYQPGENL
Chain of Tyrosine-protein kinase ABL1 (P00519 whole entry): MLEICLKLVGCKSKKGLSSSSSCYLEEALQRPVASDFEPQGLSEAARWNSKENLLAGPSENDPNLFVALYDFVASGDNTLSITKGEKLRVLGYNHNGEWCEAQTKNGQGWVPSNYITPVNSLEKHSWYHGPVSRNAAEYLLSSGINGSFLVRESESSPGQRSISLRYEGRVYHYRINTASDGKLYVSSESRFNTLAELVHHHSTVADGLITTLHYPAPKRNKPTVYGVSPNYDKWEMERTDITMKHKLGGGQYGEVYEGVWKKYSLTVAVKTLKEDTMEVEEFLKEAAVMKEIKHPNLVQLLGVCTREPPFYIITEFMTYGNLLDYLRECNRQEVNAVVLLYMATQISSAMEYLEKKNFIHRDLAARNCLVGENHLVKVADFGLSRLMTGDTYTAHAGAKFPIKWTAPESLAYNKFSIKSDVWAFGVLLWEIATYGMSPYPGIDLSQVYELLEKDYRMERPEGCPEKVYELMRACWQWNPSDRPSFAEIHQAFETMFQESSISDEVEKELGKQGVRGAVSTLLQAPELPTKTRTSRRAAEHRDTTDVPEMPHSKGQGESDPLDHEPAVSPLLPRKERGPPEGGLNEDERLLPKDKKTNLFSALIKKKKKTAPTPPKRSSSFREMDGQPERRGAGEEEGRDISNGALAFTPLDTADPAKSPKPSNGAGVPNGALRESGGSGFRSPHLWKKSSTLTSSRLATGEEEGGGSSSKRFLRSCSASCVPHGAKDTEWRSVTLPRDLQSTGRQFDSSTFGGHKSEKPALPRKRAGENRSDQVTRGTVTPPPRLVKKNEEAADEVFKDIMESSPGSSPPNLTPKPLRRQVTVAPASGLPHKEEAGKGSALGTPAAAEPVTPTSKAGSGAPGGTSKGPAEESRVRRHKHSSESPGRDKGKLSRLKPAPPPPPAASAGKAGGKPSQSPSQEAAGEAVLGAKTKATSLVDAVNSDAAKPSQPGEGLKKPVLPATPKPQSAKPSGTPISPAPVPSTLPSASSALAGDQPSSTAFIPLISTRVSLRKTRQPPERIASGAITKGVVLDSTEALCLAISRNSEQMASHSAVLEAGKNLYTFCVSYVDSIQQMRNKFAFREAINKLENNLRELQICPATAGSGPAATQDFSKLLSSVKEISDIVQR
Chain of Fibroblast growth factor receptor 1 (P11362 whole entry): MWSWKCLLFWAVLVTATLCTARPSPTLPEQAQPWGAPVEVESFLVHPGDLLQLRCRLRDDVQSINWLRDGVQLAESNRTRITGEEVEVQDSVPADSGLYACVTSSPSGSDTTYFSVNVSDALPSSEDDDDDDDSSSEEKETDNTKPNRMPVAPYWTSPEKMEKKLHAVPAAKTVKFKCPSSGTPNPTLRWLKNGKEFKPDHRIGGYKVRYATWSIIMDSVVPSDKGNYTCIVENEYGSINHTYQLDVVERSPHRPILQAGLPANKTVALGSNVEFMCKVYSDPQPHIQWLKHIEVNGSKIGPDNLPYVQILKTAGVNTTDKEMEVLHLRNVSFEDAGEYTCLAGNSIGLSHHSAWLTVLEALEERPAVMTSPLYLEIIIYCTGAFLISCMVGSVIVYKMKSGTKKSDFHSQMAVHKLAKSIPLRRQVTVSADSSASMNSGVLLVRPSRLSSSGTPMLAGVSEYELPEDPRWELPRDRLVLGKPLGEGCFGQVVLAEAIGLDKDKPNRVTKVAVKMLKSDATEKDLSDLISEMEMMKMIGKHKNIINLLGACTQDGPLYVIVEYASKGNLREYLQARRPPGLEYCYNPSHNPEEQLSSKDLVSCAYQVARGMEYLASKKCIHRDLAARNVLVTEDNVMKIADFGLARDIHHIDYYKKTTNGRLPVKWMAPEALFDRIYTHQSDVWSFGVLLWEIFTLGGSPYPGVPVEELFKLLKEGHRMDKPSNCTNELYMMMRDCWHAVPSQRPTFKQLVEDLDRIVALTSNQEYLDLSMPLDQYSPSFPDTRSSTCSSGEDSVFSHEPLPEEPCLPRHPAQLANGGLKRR
Chain of Epidermal growth factor receptor (P00533 whole entry): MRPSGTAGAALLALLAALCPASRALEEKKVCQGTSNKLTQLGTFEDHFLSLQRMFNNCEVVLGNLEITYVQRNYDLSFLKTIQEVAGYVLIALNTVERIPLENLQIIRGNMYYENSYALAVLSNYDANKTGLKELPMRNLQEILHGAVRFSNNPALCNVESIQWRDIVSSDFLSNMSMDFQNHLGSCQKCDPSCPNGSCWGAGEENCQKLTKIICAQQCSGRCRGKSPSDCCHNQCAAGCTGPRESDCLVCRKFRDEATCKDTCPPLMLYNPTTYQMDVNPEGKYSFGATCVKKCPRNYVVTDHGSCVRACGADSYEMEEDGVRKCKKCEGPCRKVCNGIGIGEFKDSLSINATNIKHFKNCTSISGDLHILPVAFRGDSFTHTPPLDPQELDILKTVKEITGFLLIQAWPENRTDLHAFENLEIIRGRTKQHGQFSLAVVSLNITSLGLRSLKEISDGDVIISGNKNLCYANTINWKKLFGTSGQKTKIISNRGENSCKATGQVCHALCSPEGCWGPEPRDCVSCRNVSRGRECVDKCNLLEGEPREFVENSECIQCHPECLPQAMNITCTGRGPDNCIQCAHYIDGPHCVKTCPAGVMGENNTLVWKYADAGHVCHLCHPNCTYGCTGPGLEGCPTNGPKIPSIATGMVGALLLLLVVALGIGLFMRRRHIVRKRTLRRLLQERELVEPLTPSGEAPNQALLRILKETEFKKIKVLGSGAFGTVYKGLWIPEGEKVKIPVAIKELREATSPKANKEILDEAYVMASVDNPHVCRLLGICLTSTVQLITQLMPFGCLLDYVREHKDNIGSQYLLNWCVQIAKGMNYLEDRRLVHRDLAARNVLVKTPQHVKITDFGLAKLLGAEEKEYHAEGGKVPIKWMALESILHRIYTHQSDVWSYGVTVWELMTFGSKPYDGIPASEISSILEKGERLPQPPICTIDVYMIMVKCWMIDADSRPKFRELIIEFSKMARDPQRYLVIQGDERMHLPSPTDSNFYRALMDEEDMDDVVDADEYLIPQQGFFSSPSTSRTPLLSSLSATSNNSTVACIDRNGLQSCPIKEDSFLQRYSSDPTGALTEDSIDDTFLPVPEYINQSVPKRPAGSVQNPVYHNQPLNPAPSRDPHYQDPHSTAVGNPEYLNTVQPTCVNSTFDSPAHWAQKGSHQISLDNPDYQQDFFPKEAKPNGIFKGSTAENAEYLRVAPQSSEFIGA

On to `c1ccc(-c2ccnc(Nc3ncnc4cc5c(cc34)OCCO5)n2)cc1`, for which the IC50 was over 10 µM in experiment [1]; over 10 µM in experiment [2]; over 10 µM in experiment [3]; over 10 µM in [4]; over 20 µM at Tubulin.
As to `c1ccc(-c2cccc(Nc3ncnc4cc5c(cc34)OCO5)c2)cc1`, in [5], the EC50 was found to be 0.03 µM. In experiment [6], the result was Active. Also, on Tubulin, the IC50 turned out to be 1.1 µM.
As for `Cl.c1ccc(-c2cccc(Nc3ncnc4cc5c(cc34)OCCO5)c2)nc1`, the IC50 is over 10 µM in [1]; over 10 µM in experiment [2]; over 10 µM in experiment [3]; over 10 µM in [4]; 3.2 µM at Tubulin.
`c1ccc(-c2cccc(Nc3ncnc4cc5c(cc34)OCCO5)c2)cc1`: the EC50 in experiment [5] worked out at 0.5 µM. Further, on Tubulin, the IC50 amounted to 4 µM.
In the case of `COc1ccc(/C=C\c2cc(OC)c(OC)c(OC)c2)cc1O` [COMBRETASTATIN A4], the IC50 in experiment [1], in [2], in experiment [3] and in experiment [4] was over 10 µM in each case. Also, the EC50 in experiment [5] was 0.0055 µM; in experiment [7] it was 5 µM.
Turning to `c1ccc(-c2csc(Nc3ncnc4cc5c(cc34)OCCO5)n2)cc1`, the IC50 was over 10 µM in experiment [1]; over 10 µM in experiment [2]; over 10 µM in experiment [3]; over 10 µM in experiment [4]; over 20 µM against Tubulin.
On to `COc1cc2ncnc(Nc3cccc(-c4ccccc4)c3)c2cc1OC`, for which the IC50 is over 10 µM in [1]; over 10 µM in experiment [2]; over 10 µM in experiment [3]; over 10 µM in [4]; over 20 µM against Tubulin.
Turning to `c1ccc(-c2cccc(Nc3ncnc4cc5c(cc34)OCCCO5)c2)cc1`, the EC50 in experiment [5] amounted to 0.55 µM; in the experiment with A-431 it was 0.66 µM. This compound also had a concentration for half-maximal inhibition (IC50) on Tubulin of 2.3 µM.
Take `Cl.c1cc(Nc2ncnc3cc4c(cc23)OCCO4)cc(-c2cccs2)c1`: the half-inhibitory concentration (IC50) is over 10 µM in experiment [1]; over 10 µM in experiment [2]; over 10 µM in experiment [3]; over 10 µM in experiment [4]; 1.2 µM against Tubulin. For the same compound, the results for the concentration giving a half-maximal response (EC50) in [5] and in experiment [7] were 0.01 µM and 0.004 µM, respectively. Moreover, the outcome in experiment [6] was Active.
Regarding `Cl.c1cc(Nc2ncnc3cc4c(cc23)OCCO4)cc(-c2ccc[nH]2)c1`, the IC50 in [1] is over 10 µM; in experiment [2], over 10 µM; in [3], over 10 µM; in experiment [4], over 10 µM; on Tubulin, 3 µM. Besides, the EC50 in [5] worked out at 4 µM; in experiment [7] it was 3.6 µM.
For `Cl.c1cc(Nc2ncnc3cc4c(cc23)OCCO4)cc(-c2ccco2)c1`, the IC50 was over 10 µM in [1]; over 10 µM in [2]; over 10 µM in [3]; over 10 µM in experiment [4]; 12 µM against Tubulin.
`CC(=O)O[C@H]1C(=O)[C@@]2(C)[C@H]([C@H](OC(=O)c3ccccc3)[C@]3(O)C[C@H](OC(=O)[C@H](O)[C@@H](NC(=O)c4ccccc4)c4ccccc4)C(C)=C1C3(C)C)[C@]1(OC(C)=O)CO[C@@H]1C[C@@H]2O` [PACLITAXEL]: the IC50 in experiment [1], in [2], in [3] and in experiment [4] was over 10 µM in each case. Moreover, the EC50 in experiment [5] came out at 0.018 µM; in experiment [7], 0.013 µM.

For orientation: IC50 means the midpoint of a concentration-inhibition curve. What is called EC50 is the concentration that produces a half-maximal response.
